# Compound activity: PubChem, Broad Institute
# Compounds with a hit are over-represented: about 5.8% of the library has one in this group of screens.
# IDH1 mut inh = blocks human IDH1 R132H reductase activity; O75874; diaphorase/resazurin fluorescence, 60 min; inhibition, % at 10 µM; 70,000 tested, 0.18% active; in the data active means inhibition above about 34%; inconclusive means no clear call, values can overlap the other calls; inactive means below about 11%;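 further: 0% = DMSO and 100% = no enzyme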
# Target sequence (O75874 whole entry R132H): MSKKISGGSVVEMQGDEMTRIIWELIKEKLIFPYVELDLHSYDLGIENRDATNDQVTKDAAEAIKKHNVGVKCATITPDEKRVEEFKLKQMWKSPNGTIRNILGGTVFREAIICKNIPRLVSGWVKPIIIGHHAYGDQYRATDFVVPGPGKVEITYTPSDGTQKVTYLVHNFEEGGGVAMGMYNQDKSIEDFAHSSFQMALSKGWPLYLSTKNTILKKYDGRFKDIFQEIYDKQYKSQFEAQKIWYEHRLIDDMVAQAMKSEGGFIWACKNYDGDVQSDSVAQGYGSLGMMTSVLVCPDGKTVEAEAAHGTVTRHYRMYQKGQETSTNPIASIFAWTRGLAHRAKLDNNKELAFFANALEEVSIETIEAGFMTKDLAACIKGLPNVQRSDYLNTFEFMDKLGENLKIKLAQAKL
# T cruzi growth-1 = blocks T. cruzi growth in NIH3T3 culture; 77,000 tested, 5.9% active; AID 624255; inhibition, % at 8.34 µM; T. cruzi beta-gal in NIH3T3, GalScreen luminescence, 90 h;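 active means mean inhibition above about 93%, with at least 55% of replicates each passing it, limit read from the data, passing the limit was not always enough; inconclusive means only one of those two conditions holds; inactive means neither condition holds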
# Pf Dd2 inh = P. falciparum Dd2 growth inhibition | SYBR Green, 72 h; hits give low values | 94,000 tested, 2.3% active | activity change, % at 10 µM; in the data active means activity change below about -80%; inconclusive means no clear call, values can overlap the other calls
# KDM4C inh = blocks human GASC-1 (KDM4C) demethylase activity; Q9H3R0; GST-KDM4C 2-372, H3K9me3 peptide, LANCE TR-FRET; inhibition, % at 12.5 µM; 96,000 tested, 0.15% active; AID 720574;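 active means mean replicate inhibition above about 25%, with at least 55% of replicates also reaching it, limit read from the data, passing the limit was not always enough; inconclusive means only one of those two conditions met; inactive means neither condition met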
#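 System: N-terminal GST-fused human GASC-1 (KDM4C) fragment, residues 2-372 / Amount: 10 nM GST-KDM4C in enzyme reaction / Also added: H3K9me3 peptide with Fe(II)/2OG / Times: 30 min demethylation and 1 h detection at room temperature / Signal: LANCE TR-FRET / Read-out basis: Fall in 671/618 emission ratio as inhibition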
# T cruzi growth-2 = Trypanosoma cruzi proliferation inhibition. inhibition, % at 8.35 µM. 5,600 tested, 72% active. T. cruzi beta-gal in NIH3T3, GalScreen luminescence, 90 h. shares compounds with T cruzi growth-1;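 active means mean replicate inhibition above about 95% and at least 55% of replicates individually reaching it, limit read from the data; inconclusive means only one of the two criteria is met; inactive means neither criterion is met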
# T cruzi growth-3 = blocks T. cruzi growth in NIH3T3 host cells. shares compounds with T cruzi growth-1. T. cruzi beta-gal in NIH3T3, GalScreen luminescence, 90 h. inhibition, % at 2.09 µM. 5,600 tested, 21% active;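 active means mean inhibition above about 95%, with at least 55% of replicates also reaching it, limit read from the data; inconclusive means meets just one of the two conditions; inactive means meets neither condition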;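 further: plate controls were neutral control median for no effect and positive control median for full effect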
# NIH3T3 tox = kills mouse NIH/3T3 fibroblasts | cytotoxicity (signal decrease), % at 8.35 µM | AID 651742 | shares compounds with T cruzi growth-1 | NIH/3T3 viability, CellTiter-Glo ATP luminescence, 90 h | 5,600 tested, 14% active;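 active means mean signal decrease across replicates above about 35% based on untreated-well scatter, with enough replicates individually passing, limit read from the data; inconclusive means no rule stated though some were filed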;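 further: 0% = median of neutral control wells and 100% = median of positive control wells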
# 3T3 cytotox 2 = cytotoxicity in mouse NIH/3T3 fibroblasts; shares compounds with T cruzi growth-1; NIH/3T3 viability, CellTiter-Glo ATP luminescence, 90 h; inhibition, % at 24.9 µM; 5,600 tested, 56% active;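 active means mean loss of cell viability signal at or above a set limit, and enough replicates individually reaching it; inconclusive means meets only the mean limit or only the replicate share; inactive means meets neither condition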;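 further: 0% = median of neutral control wells and 100% = median of positive control wells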
# Numbers without * were called inactive; ? = inconclusive; nt = no result given.
SMILES,IDH1 mut inh,T cruzi growth-1,Pf Dd2 inh,KDM4C inh,T cruzi growth-2,T cruzi growth-3,NIH3T3 tox,3T3 cytotox 2
COc1cccc(NC(=O)N(C)C[C@@H]2Oc3cc(C#Cc4ccc(F)cc4)ccc3S(=O)(=O)N([C@H](C)CO)C[C@H]2C)c1,nt,103.1*,-77.7,0.4,97.7*,93.5,22.4,55.1*
COc1ccc(NC(=O)Nc2ccc3c(c2)C(=O)N([C@H](C)CO)C[C@@H](C)[C@@H](CN(C)Cc2ccncc2)OCCCC[C@@H](C)O3)cc1,nt,83.1,-56.3,2.0,nt,nt,nt,nt
C[C@H]1CN([C@@H](C)CO)S(=O)(=O)c2ccc(/C=C/c3ccccc3)cc2O[C@@H]1CN(C)C(=O)Nc1cccc(F)c1,2.2,125.3*,-19.2,0.6,95.1*,100.3*,?,47.1*
C[C@H]1CCCCO[C@H](CN(C)Cc2ccc(Cl)c(Cl)c2)[C@@H](C)CN([C@@H](C)CO)C(=O)c2cc(NC(=O)Nc3ccc(F)cc3)ccc2O1,nt,101.6*,-33.7,-2.3,95.4*,111.5*,2.2,7.3
C[C@H](CO)N1C[C@H](C)[C@@H](CN(C)Cc2ccccc2)OCCCC[C@H](C)Oc2ccc(NC(=O)NC3CCCCC3)cc2C1=O,nt,?,-14.5,-0.8,?,53.6,14.5,47.9*
Cc1ccc(S(=O)(=O)Nc2ccc3c(c2)C(=O)N([C@H](C)CO)C[C@@H](C)[C@@H](CN(C)Cc2ccc(Cl)c(Cl)c2)O3)cc1,0.3,?,-1.6,-0.6,95.0*,55.7,64.7*,105.5*
COc1cccc(NC(=O)Nc2ccc3c(c2)C(=O)N(C)[C@@H]2CC[C@H](CC(=O)NCCc4ccccc4)O[C@H]2CO3)c1,nt,26.5,nt,-3.7,nt,nt,nt,nt
Cc1ccc(S(=O)(=O)N(C)C[C@@H]2Oc3ccc(NC(=O)C4CC4)cc3C(=O)N([C@H](C)CO)C[C@H]2C)cc1,-4.5,18.5,-21.4,1.4,nt,nt,nt,nt
N#C[C@@H]1[C@H](c2ccc(C3=CCCCC3)cc2)[C@@H](CO)N1S(=O)(=O)c1cccc(F)c1,nt,97.7*,-4.3,0.0,?,35.2,-14.5,104.3*
O=C(C1CCOCC1)N1CC[C@@H]2[C@H]1c1cc(Br)ccc1N[C@@H]2CO,nt,12.5,-8.2,2.9,nt,nt,nt,nt
CC(C)C#Cc1ccc([C@@H]2[C@@H](CO)N3CCCCN(CC4CC4)C[C@@H]23)cc1,nt,?,4.2,0.1,95.0*,72.7,?,105.8*
Cc1ccccc1-c1ccc([C@@H]2[C@H]3CN(C(=O)Nc4ccccc4)CCCCN3[C@H]2CO)cc1,nt,103.8*,-3.3,-1.8,104.0*,93.3,29.3,104.8*
N#C[C@@H]1[C@@H](c2ccc(-c3cncnc3)cc2)[C@H](CO)N1C(=O)C1CCC1,nt,102.7*,6.1,-2.3,77.0,40.9,2.8,1.9
C[C@H](CO)N1C[C@H](C)[C@@H](CN(C)Cc2ccc(C(=O)O)cc2)Oc2ncc(C#CCN(C)C)cc2C1=O,-0.5,-21.2,4.8,2.6,nt,nt,nt,nt
CC(C)CC#Cc1ccc2c(c1)O[C@H](CN(C)C(=O)NC(C)C)[C@@H](C)CN([C@H](C)CO)S2(=O)=O,0.2,84.7,-4.8,-1.3,nt,nt,nt,nt
COc1ccc(CN(C)C[C@H]2Oc3ccc(NS(=O)(=O)c4ccccc4)cc3CC(=O)N([C@H](C)CO)C[C@@H]2C)cc1,1.1,nt,1.3,1.4,nt,nt,nt,nt
C[C@@H]1CN([C@H](C)CO)C(=O)Cc2cc(NS(=O)(=O)c3cccs3)ccc2O[C@@H]1CN(C)CC1CC1,-0.4,-6.6,-5.1,2.4,nt,nt,nt,nt
Cc1noc(C)c1NC(=O)Nc1ccc2c(c1)CC(=O)N([C@H](C)CO)C[C@H](C)[C@@H](CN(C)C(=O)NC1CCCCC1)O2,3.4,18.2,13.9,-0.7,nt,nt,nt,nt
C[C@@H]1CN([C@@H](C)CO)S(=O)(=O)c2ccc(C#CCN(C)C)cc2O[C@H]1CN(C)C(=O)C1CCC1,nt,103.8*,-13.8,2.3,108.0*,98.9*,-17.5,10.8
C[C@@H]1CN([C@H](C)CO)C(=O)c2cc(NC(=O)Nc3cccc4ccccc34)ccc2O[C@@H]1CN(C)Cc1ccc(C(F)(F)F)cc1,1.5,92.0*,-8.0,-0.2,96.8*,88.2,47.4*,38.2*
C[C@@H]1CN([C@@H](C)CO)C(=O)c2cc(NC(=O)Nc3cccc4ccccc34)ccc2O[C@@H](C)CCCCO[C@H]1CN(C)C,-14.4,98.8*,32.7,-1.1,40.4,-47.7,-0.8,-15.4
